Data as given in ChEMBL document CHEMBL1138750, “Design, synthesis, and biological evaluation of 1,2,3,7-tetrahydro-6h-purin-6-one and 3,7-dihydro-1h-purine-2,6-dione derivatives as corticotropin-releasing factor(1) receptor antagonists” (J Med Chem, 2004).

Columns and labels:
[1] = target: T1, Corticotropin-releasing factor receptor 1 (Rattus norvegicus, UniProt P35353); assay: Inhibition of [125I]- Ovine CRF binding to rat frontal cortex corticotropin releasing factor 1 receptor; format: tissue-based
T1 sequence (P35353 whole entry): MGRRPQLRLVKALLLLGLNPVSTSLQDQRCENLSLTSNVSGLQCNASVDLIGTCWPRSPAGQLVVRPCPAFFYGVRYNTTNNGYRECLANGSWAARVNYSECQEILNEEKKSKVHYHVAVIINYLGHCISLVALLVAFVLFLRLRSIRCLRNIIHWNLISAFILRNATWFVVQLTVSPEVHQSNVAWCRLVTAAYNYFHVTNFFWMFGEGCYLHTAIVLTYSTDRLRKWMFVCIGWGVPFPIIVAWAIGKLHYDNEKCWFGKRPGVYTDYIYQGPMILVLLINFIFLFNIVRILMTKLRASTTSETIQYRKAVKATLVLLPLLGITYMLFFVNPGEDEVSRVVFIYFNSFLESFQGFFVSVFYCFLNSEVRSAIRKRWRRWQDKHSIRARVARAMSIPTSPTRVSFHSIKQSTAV
In short: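 Frozen rat frontal cortex homogenate (25 μg/well) in 50 mM HEPES pH 7.0 with 10 mM MgCl₂, 2 mM EGTA, protease inhibitors, 0.005% Triton X-100, bacitracin and 0.1% ovalbumin. Bound ligand collected by filtration on PEI-treated filters and gamma counted. Nonspecific binding defined with 1 μM DMP696.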

[2] = Inhibition of CRF-stimulated cAMP production in human Y-79 retinoblastoma cells; format: functional, cell-based; conditions: Y79
In short: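 Human Y-79 retinoblastoma cells, 20 000/well in HBSS with 2 mM CaCl₂, 5 mM MgCl₂, 20 mM HEPES and 1 mM IBMX. Antagonist (typically 0.01–10 000 nM) preincubated 30 min at 37 °C, then 1 nM CRF added for 30 min at 37 °C. cAMP read by HTRF against a cAMP standard curve. Percent inhibition of CRF-induced cAMP determined in triplicate; basal cAMP without CRF also measured.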

CCCC(CCC)n1c(CC)nc2c1C(=O)N(C)CN2c1ccc(Cl)cc1Cl
IC50 [1]: 5.4 nM | IC50 [2]: 24.2 nM

CCc1nc2c(n1C(CC)CC)C(=O)N(C)CN2c1ccc(Cl)cc1Cl
IC50 [1]: 112 nM

CCCC(CCC)n1c(CC)nc2c1C(=O)N(C)CN2c1ccc(Cl)cc1
IC50 [1]: 173 nM

CCCC(C1CC1)n1c(CC)nc2c1C(=O)N(C)CN2c1ccc(Cl)cc1Cl (stereo not drawn)
IC50 [1]: 10 nM

CCc1nc2c(n1C(CC)C1CC1)C(=O)N(C)CN2c1ccc(Cl)cc1Cl (stereo not drawn)
IC50 [1]: 14 nM

CCCC(COC)n1c(CC)nc2c1C(=O)N(C)CN2c1ccc(Cl)cc1Cl (stereo not drawn)
IC50 [1]: 43 nM

CCCC(CCC)n1cnc2c1C(=O)N(C)CN2c1ccc(Cl)cc1Cl
IC50 [1]: 898 nM

CCc1nc2c(n1COCc1ccccc1)C(=O)N(C)CN2c1ccc(Cl)cc1Cl
IC50 [1]: 860 nM

CCc1nc2c(n1C(CC)C(C)C)C(=O)N(C)CN2c1ccc(C(C)C)cc1Cl (stereo not drawn)
IC50 [1]: 555 nM

CCCC(CCC)n1c(CC)nc2c1C(=O)N(C)CN2c1ccc(C(C)C)cc1Cl
IC50 [1]: 50 nM

CCCC(C)n1c(CC)nc2c1C(=O)N(C)CN2c1ccc(Cl)cc1Cl (stereo not drawn)
IC50 [1]: 52 nM

CCc1nc2c(n1Cc1ccccc1C)C(=O)N(C)CN2c1ccc(OC)cc1Cl
IC50 [1]: 875 nM

CCc1nc2c(n1C(C1CC1)C1CC1)C(=O)N(C)CN2c1ccc(Cl)cc1Cl
IC50 [1]: 6 nM | IC50 [2]: 14.4 nM

CCCCC(CC)n1c(CC)nc2c1C(=O)N(C)CN2c1ccc(Cl)cc1Cl (stereo not drawn)
IC50 [1]: 18 nM

CCCC(CCC)n1c(CC)nc2c1C(=O)N(C)C(C)N2c1ccc(Cl)cc1Cl (stereo not drawn)
IC50 [1]: 383 nM

CCc1nc2c(n1Cc1ccc(-c3ccccc3)cc1)C(=O)N(C)CN2c1ccc(Cl)cc1Cl
IC50 [1]: 324 nM

CCc1nc2c(n1Cc1ccc(OC)cc1)C(=O)N(C)CN2c1ccc(Cl)cc1Cl
IC50 [1]: 456 nM

CCCC(CCC)n1c(CC)nc2c1C(=O)N(C)CN2c1ccc(OC)cc1Cl
IC50 [1]: 27 nM

CCCC(CCC)n1c(CC)nc2c1C(=O)N(C)CN2c1c(C)cc(C)cc1C
IC50 [1]: 22 nM

CCc1nc2c(n1C(CC)C1CC1)C(=O)N(C)CN2c1ccc(OC)cc1Cl (stereo not drawn)
IC50 [1]: 113 nM

CCc1nc2c(n1C(C)C1CCC1)C(=O)N(C)CN2c1ccc(Cl)cc1Cl (stereo not drawn)
IC50 [1]: 26 nM

CCc1nc2c(n1Cc1ccccc1C)C(=O)N(C)CN2c1ccc(Cl)cc1Cl
IC50 [1]: 458 nM

CCc1nc2c(n1C(CC)C(C)C)C(=O)N(C)CN2c1ccc(Cl)cc1Cl (stereo not drawn)
IC50 [1]: 51 nM

CCCC(CCC)n1c(CC)nc2c1c(=O)n(C)c(=O)n2-c1ccc(Cl)cc1Cl
IC50 [1]: 75 nM

CCc1nc2c(n1C(C)C1CC1)C(=O)N(C)CN2c1ccc(Cl)cc1Cl (stereo not drawn)
IC50 [1]: 55 nM

CCCC(CCC)n1c(CC)nc2c1C(=O)N(C)C(CC)N2c1ccc(Cl)cc1Cl (stereo not drawn)
IC50 [1]: 626 nM
